From ChEMBL document CHEMBL1142446, “Discovery of 3-acetyl-4-hydroxy-2-pyranone derivatives and their difluoridoborate complexes as a novel class of HIV-1 integrase inhibitors” (Bioorg Med Chem, 2008)
Active and inactive are the calls of the source. No cut-off for these calls is given here.

Legend:
[1] = target: T1, Human immunodeficiency virus type 1 integrase (Human immunodeficiency virus 1, UniProt Q7ZJM1); assay: Inhibition of wild-type HIV1 integrase strand transfer activity
Outline: (§1)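 Recombinant wild-type HIV-1 integrase (200 nM final) preincubated with inhibitor for 30 min at 30 °C in 25 mM MOPS pH 7.2 with 50 mM NaCl, 7.5 mM MnCl2, 10% DMSO, BSA and thiols. Then 20 nM 5′-³²P-labeled 21-mer duplex substrate (21top/21bot) was added for 1 h. Quenched in formamide dye and resolved on denaturing 20% polyacrylamide–urea gel. Selectivity index = IC50(3′-processing)/IC50(strand transfer).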

HCT-116 (Homo sapiens) = assay: Cytotoxicity against human HCT 116 cells by MTT assay
[2] = Cytotoxicity against human HCT 116 cells after 72 hrs by MTT assay; assay type: cell-based; settings: hct-116, 72 h
Outline: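 HCT-116 monolayers were seeded at 8 × 10³ cells/well and attached overnight. Compounds in RPMI-1640 with 10% […] were added at a single final concentration of 10 and exposed for 72 h. MTT was then added for 4 h, crystals were dissolved in DMSO, and absorbance was read at 570 nm against blanks.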

[3] = target: Human immunodeficiency virus type 1 integrase (Human immunodeficiency virus 1) (UniProt Q7ZJM1); assay: Selectivity index, ratio of IC50 for wild-type HIV1 integrase 3'-end processing activity to IC50 for wild-type HIV1 integrase strand transfer activity; outline: as §1
[4] = target: T1, Human immunodeficiency virus type 1 integrase; assay: Inhibition of wild-type HIV1 integrase 3'-end processing activity; outline: as §1

Chain of Human immunodeficiency virus type 1 integrase (Human immunodeficiency virus 1) (Q7ZJM1 as listed by the source): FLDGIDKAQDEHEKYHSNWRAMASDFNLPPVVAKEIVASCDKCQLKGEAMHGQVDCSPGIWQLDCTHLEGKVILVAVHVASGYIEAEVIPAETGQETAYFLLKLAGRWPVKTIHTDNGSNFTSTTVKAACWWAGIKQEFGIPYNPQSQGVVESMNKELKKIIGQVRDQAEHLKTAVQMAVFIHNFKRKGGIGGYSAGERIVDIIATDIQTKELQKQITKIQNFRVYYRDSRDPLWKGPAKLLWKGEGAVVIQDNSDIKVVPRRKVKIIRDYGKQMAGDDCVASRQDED
T1 sequence (Q7ZJM1 whole entry): as the sequence (Q7ZJM1 as listed by the source) above

| IC50 [1] | Ratio IC50 [3] | IC50 [4] | Structure (SMILES) | Activity (HCT-116 (Homo sapiens)) | Activity [2] |
| --- | --- | --- | --- | --- | --- |
| 3 µM | 3.2 | 9 µM | Cc1cc2c(c(=O)o1)C(/C=C/c1ccc(Br)s1)=[O+][B-](F)(F)O2 | inactive | > 10 µM |
| > 100 µM |  | > 100 µM | COc1ccc(/C=C/C(=O)c2c(O)cc(/C=C/c3ccc(N(C)C)cc3)oc2=O)cc1 |  | > 10 µM |
| > 100 µM |  | > 100 µM | COc1ccc(Br)cc1/C=C/C1=[O+][B-](F)(F)Oc2cc(/C=C/c3ccc(N(C)C)cc3)oc(=O)c21 |  | > 10 µM |
| > 100 µM |  | > 100 µM | Cc1cc(O)c(C(=O)/C=C/C=C/c2ccc(N(C)C)cc2)c(=O)o1 |  | > 10 µM |
| > 100 µM |  | > 100 µM | COc1ccc(/C=C/C2=[O+][B-](F)(F)Oc3cc(/C=C/c4ccc(N(C)C)cc4)oc(=O)c32)cc1 |  | > 10 µM |
| 100 µM |  | > 100 µM | COc1ccc(Br)cc1/C=C/C(=O)c1c(O)cc(/C=C/c2ccc(N(C)C)cc2)oc1=O |  | > 10 µM |
| 23 µM | 2.8 | 65 µM | Cc1cc(O)c(C(=O)/C=C/c2ccc(Br)s2)c(=O)o1 |  | > 10 µM |
| > 100 µM |  | > 100 µM | Cc1cc(O)c(C(=O)/C=C/c2ccc(Br)cc2)c(=O)o1 |  | > 10 µM |
| > 100 µM |  | > 100 µM | Cc1cc2c(c(=O)o1)C(/C=C/C=C1/N(C)c3ccccc3C1(C)C)=[O+][B-](F)(F)O2 |  | > 10 µM |
| 100 µM |  | > 100 µM | Cc1cc2c(c(=O)o1)C(/C=C/C=C/c1ccc(N(C)C)cc1)=[O+][B-](F)(F)O2 |  | > 10 µM |
| 56 µM | > 1.8 | > 100 µM | Cc1cc2c(c(=O)o1)C(/C=C/c1ccc(N(C)C)cc1)=[O+][B-](F)(F)O2 |  | > 10 µM |
| 4 µM | 3.3 | 12 µM | Cc1cc2c(c(=O)o1)C(/C=C/c1ccc(Br)cc1)=[O+][B-](F)(F)O2 | inactive | > 10 µM |
| 7 µM | 1.9 | 13 µM | CC[NH+](CC)CC.Cc1cc2c(c(=O)o1)C(/C=C/C=C1\O[B-](F)(F)Oc3cc(C)oc(=O)c31)=[O+][B-](F)(F)O2 | inactive | > 10 µM |

More lines, now with the values behind:

| Structure (SMILES) | IC50 [1] | Ratio IC50 [3] | IC50 [4] | Activity (HCT-116 (Homo sapiens)) | Activity [2] |
| --- | --- | --- | --- | --- | --- |
| Cc1cc2c(c(=O)o1)C(/C=C/c1ccc(N(C)C)s1)=[O+][B-](F)(F)O2 | > 100 µM |  | > 100 µM |  | > 10 µM |
| CN(C)c1ccc(/C=C/C2=[O+][B-](F)(F)Oc3cc(/C=C/c4ccc(N(C)C)cc4)oc(=O)c32)cc1 | > 100 µM |  | > 100 µM |  | > 10 µM |
| Cc1cc(O)c(C(=O)/C=C/C=C2/N(C)c3ccccc3C2(C)C)c(=O)o1 | > 100 µM |  | > 100 µM |  | > 10 µM |
| COc1ccc(/C=C/C=C/C(=O)c2c(O)cc(C)oc2=O)cc1 | 39 µM | > 2.6 | > 100 µM |  | > 10 µM |
| CN(C)c1ccc(/C=C/C(=O)c2c(O)cc(/C=C/c3ccc(N(C)C)cc3)oc2=O)cc1 | > 100 µM |  | > 100 µM |  | > 10 µM |
| Cc1cc(O)c(C(=O)/C=C/c2ccc(F)cc2)c(=O)o1 | > 100 µM | < 0.7 | 64 µM |  | > 10 µM |
| Cc1cc(O)c(C(=O)/C=C/c2ccc(N(C)C)s2)c(=O)o1 | 11 µM | 1.8 | 19 µM |  | > 10 µM |
| COc1ccc(/C=C/C=C/C2=[O+][B-](F)(F)Oc3cc(C)oc(=O)c32)cc1 | 4 µM | 2.5 | 11 µM | inactive | > 10 µM |
| Cc1cc2c(c(=O)o1)C(/C=C/c1ccc(F)cc1)=[O+][B-](F)(F)O2 | 16 µM | 0.6 | 9 µM |  | > 10 µM |
